Converted amounts (≈) assume the structure as drawn.
The compounds below were run on Escherichia coli (assay: Antibacterial activity against marA-overproducing Escherichia coli CR1000 harboring inactivated ompR gene assessed as MarA-mediated multidrug resistance level by measuring fold change in MIC relative to MarA-deficient Escherichia coli CR2000). Conditions: not given.
Format: functional
Method in brief: (§1)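 Each inactivated gene was transferred into both the ΔmarR (CR1000) and the ΔmarRA (CR2000) BW25113 backgrounds. Each derivative was grown overnight in LB and tested by Etest on Mueller-Hinton plates, read after 20 h at 37°C, against cefoxitin, norfloxacin, chloramphenicol and minocycline. The MarA-mediated level compares the MIC in the ΔmarR derivative with the MIC in the matching ΔmarRA derivative.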

**Q.** CN(C)c1ccc(O)c2c1C[C@H]1C[C@H]3[C@H](N(C)C)C(O)=C(C(N)=O)C(=O)[C@@]3(O)C(O)=C1C2=O [MINOCYCLINE] was tested. Which Activity did it give?
**A.** 100%

The compounds below were run on Escherichia coli (assay: Antibacterial activity against MarA-overexpressing Escherichia coli CR1000 after 20 hrs by Etest method). Conditions: CR1000, 20 h.
Format: functional
Method in brief: (§2)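 MICs by Etest strips on Mueller-Hinton plates, following the manufacturer's specifications. Cells came from overnight liquid cultures in LB at 37°C with agitation. Plates were read after 20 h at 37°C. Antibiotics tested were cefoxitin, norfloxacin, chloramphenicol and minocycline.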

**Q.** With CN(C)c1ccc(O)c2c1C[C@H]1C[C@H]3[C@H](N(C)C)C(O)=C(C(N)=O)C(=O)[C@@]3(O)C(O)=C1C2=O [MINOCYCLINE] as the compound, how does the MIC read?
**A.** 4.9 µg/mL (≈ 10.7 µM)

What follows are compounds tested on Escherichia coli (assay: Antibacterial activity against marA-overproducing Escherichia coli CR1000 harboring inactivated yfdG gene assessed as MarA-mediated multidrug resistance level by measuring fold change in MIC relative to MarA-deficient Escherichia coli CR2000). Conditions: not given.
Format: functional
Method in brief: as §1

**Q.** With CN(C)c1ccc(O)c2c1C[C@H]1C[C@H]3[C@H](N(C)C)C(O)=C(C(N)=O)C(=O)[C@@]3(O)C(O)=C1C2=O [MINOCYCLINE] as the compound, how does the Activity read?
**A.** 65%

The compounds below were run on Escherichia coli (assay: Antibacterial activity against marA-overproducing Escherichia coli CR1000 harboring inactivated treC gene assessed as MarA-mediated multidrug resistance level by measuring fold change in MIC relative to MarA-deficient Escherichia coli CR2000). Conditions: not given.
Format: functional
Method in brief: as §1

**Q.** How did the Activity turn out when CN(C)c1ccc(O)c2c1C[C@H]1C[C@H]3[C@H](N(C)C)C(O)=C(C(N)=O)C(=O)[C@@]3(O)C(O)=C1C2=O [MINOCYCLINE] was run?
**A.** 100%

Each compound was assayed on Escherichia coli (assay: Antibacterial activity against marA-overproducing Escherichia coli CR1000 harboring inactivated yibLp gene assessed as MarA-mediated multidrug resistance level by measuring fold change in MIC relative to MarA-deficient Escherichia coli CR2000). Conditions: not given.
Format: functional
Method in brief: as §1

**Q.** CN(C)c1ccc(O)c2c1C[C@H]1C[C@H]3[C@H](N(C)C)C(O)=C(C(N)=O)C(=O)[C@@]3(O)C(O)=C1C2=O [MINOCYCLINE] was tested. Which Activity did it give?
**A.** 100%

Each compound was assayed on Escherichia coli (assay: Antibacterial activity against marA-overproducing Escherichia coli CR1000 harboring inactivated nikD gene assessed as MarA-mediated multidrug resistance level by measuring fold change in MIC relative to MarA-deficient Escherichia coli CR2000). Conditions: not given.
Format: functional
Method in brief: as §1

**Q.** For CN(C)c1ccc(O)c2c1C[C@H]1C[C@H]3[C@H](N(C)C)C(O)=C(C(N)=O)C(=O)[C@@]3(O)C(O)=C1C2=O [MINOCYCLINE], which Activity is on record?
**A.** 125%

Each compound was assayed on Escherichia coli (assay: Antibacterial activity against marA-overproducing Escherichia coli CR1000 harboring inactivated yniDp gene assessed as MarA-mediated multidrug resistance level by measuring fold change in MIC relative to MarA-deficient Escherichia coli CR2000). Conditions: not given.
Format: functional
Method in brief: as §1

**Q.** How did the Activity turn out when CN(C)c1ccc(O)c2c1C[C@H]1C[C@H]3[C@H](N(C)C)C(O)=C(C(N)=O)C(=O)[C@@]3(O)C(O)=C1C2=O [MINOCYCLINE] was run?
**A.** 50%

What follows are compounds tested on Escherichia coli (assay: Ratio of MIC for marA-overproducing Escherichia coli CR1000 to MIC for MarA-deficient Escherichia coli CR2000). Conditions: not given.
Format: functional
Method in brief: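 MICs measured by Etest on Mueller-Hinton plates, read after 20 h at 37°C, for the ΔmarR strain (constitutive chromosomal marA overexpression) and the ΔmarRA strain (BW25113 background), both grown overnight in LB at 37°C. MarA-mediated MDR expressed as the ΔmarR/ΔmarRA MIC ratio.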

**Q.** CN(C)c1ccc(O)c2c1C[C@H]1C[C@H]3[C@H](N(C)C)C(O)=C(C(N)=O)C(=O)[C@@]3(O)C(O)=C1C2=O [MINOCYCLINE] was tested. Which Ratio did it give?
**A.** 2

The compounds below were run on Escherichia coli (assay: Antibacterial activity against MarA-deficient Escherichia coli CR2000 after 20 hrs by Etest method). Conditions: CR2000, 20 h.
Format: functional
Method in brief: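 Overnight LB-grown cultures (37°C, agitation) of the ΔmarRA strain (BW25113 background) tested on Mueller-Hinton plates with Etest strips per manufacturer's instructions. MIC read after 20 h at 37°C.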

**Q.** For CN(C)c1ccc(O)c2c1C[C@H]1C[C@H]3[C@H](N(C)C)C(O)=C(C(N)=O)C(=O)[C@@]3(O)C(O)=C1C2=O [MINOCYCLINE], which MIC is on record?
**A.** 2.4 µg/mL (≈ 5.25 µM)

These compounds were tested on Escherichia coli (assay: Antibacterial activity against marA-overproducing Escherichia coli CR1000 harboring inactivated maoC gene assessed as MarA-mediated multidrug resistance level by measuring fold change in MIC relative to MarA-deficient Escherichia coli CR2000). Conditions: not given.
Format: functional
Method in brief: as §1

**Q.** How did the Activity turn out when CN(C)c1ccc(O)c2c1C[C@H]1C[C@H]3[C@H](N(C)C)C(O)=C(C(N)=O)C(=O)[C@@]3(O)C(O)=C1C2=O [MINOCYCLINE] was run?
**A.** 40%

These compounds were tested on Escherichia coli (assay: Antibacterial activity against wild-type Escherichia coli BW25113 after 20 hrs by Etest method). Conditions: BW25113, 20 h.
Format: functional
Method in brief: as §2

**Q.** How did the MIC turn out when CN(C)c1ccc(O)c2c1C[C@H]1C[C@H]3[C@H](N(C)C)C(O)=C(C(N)=O)C(=O)[C@@]3(O)C(O)=C1C2=O [MINOCYCLINE] was run?
**A.** 3.3 µg/mL (≈ 7.21 µM)

Each compound was assayed on Escherichia coli (assay: Antibacterial activity against marA-overproducing Escherichia coli CR1000 harboring inactivated hns gene assessed as MarA-mediated multidrug resistance level by measuring fold decrease in MIC relative to MarA-deficient Escherichia coli CR2000). Conditions: not given.
Format: functional
Set-up: scale not given: the % may be the effect or the level left
Method in brief: as §1

**Q.** Which Activity does the source give for CN(C)c1ccc(O)c2c1C[C@H]1C[C@H]3[C@H](N(C)C)C(O)=C(C(N)=O)C(=O)[C@@]3(O)C(O)=C1C2=O [MINOCYCLINE] here?
**A.** 35%

Each compound was assayed on Escherichia coli (assay: Antibacterial activity against marA-overproducing Escherichia coli CR1000 harboring inactivated ynfE gene assessed as MarA-mediated multidrug resistance level by measuring fold change in MIC relative to MarA-deficient Escherichia coli CR2000). Conditions: not given.
Format: functional
Method in brief: as §1

**Q.** For CN(C)c1ccc(O)c2c1C[C@H]1C[C@H]3[C@H](N(C)C)C(O)=C(C(N)=O)C(=O)[C@@]3(O)C(O)=C1C2=O [MINOCYCLINE], which Activity is on record?
**A.** 100%

These compounds were tested on Escherichia coli (assay: Antibacterial activity against marA-overproducing Escherichia coli CR1000 harboring inactivated tolC gene assessed as MarA-mediated multidrug resistance level by measuring fold decrease in MIC relative to MarA-deficient Escherichia coli CR2000). Conditions: not given.
Format: functional
Set-up: scale not given: the % may be the effect or the level left
Method in brief: as §1

**Q.** With CN(C)c1ccc(O)c2c1C[C@H]1C[C@H]3[C@H](N(C)C)C(O)=C(C(N)=O)C(=O)[C@@]3(O)C(O)=C1C2=O [MINOCYCLINE] as the compound, how does the Activity read?
**A.** 40%
